Data set [1] in a line: Half life in human serum at 10^-3 M by HPLC analysis. It is filed as ADME, cell-free.
A short description of data set [2]: Half life in RPMI 1640 culture medium at 10^-3 M by HPLC analysis. It is filed as physicochemical.
The nature of data set [3]: Half life in pH 7.4 Tris HCl buffer containing KCl at 10^-3 M by HPLC analysis. It is filed as physicochemical.
Data set [4] in a line: Half life in human gastric juice. In kind it is ADME, tissue-based.
The nature of data set [5]: Half life in pH 2 solution at 10^-3 M by HPLC analysis. In kind it is physicochemical.
Data set [6] in a line: Stability in pH 7.4 phosphate buffered saline assessed as lipid adsorption on glass surface using kimax glassware measured up to 1440 mins by LC-MS analysis. In kind it is physicochemical. The following applies: buffer, pH 7.4, 24 h.
A short description of data set [7]: Stability in pH 7.4 phosphate buffered saline assessed as lipid adsorption on glass surface using silanized glassware measured up to 1440 mins by LC-MS analysis. In kind it is physicochemical. Particulars: buffer, pH 7.4, 24 h.
Data set [8] can be described thus: Stability in pH 7.4 phosphate buffered saline assessed as lipid adsorption on glass surface using pyrex glassware measured up to 1440 mins by LC-MS analysis. In kind it is physicochemical. The following applies: buffer, pH 7.4, 24 h.
Data set [9] can be described thus: Oral bioavailability in rat at 30 mg/kg, administered through gastric intubation by HPLC analysis. It is filed as ADME, organism-based. The following applies: in vivo.
Data set [10] is described as follows: Oral bioavailability in rhesus monkey by HPLC analysis. It is filed as ADME, organism-based, Macaca mulatta. The following applies: in vivo.
Another data set relates to PBMC. The data set can be described thus: Cytotoxicity against human PBMC assessed as reduction in cell viability by XTT assay. It is filed as cell-based. Put shortly:
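CC50 is the concentration in μM that reduces viability of uninfected PBMCs by 50%.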

Data set [11] in a line: Therapeutic index, ratio of CC50 for human PBMC to EC50 for HIV1 infected in human PBMC. In kind it is toxicity. Particulars: read-out: Ratio CC50/EC50. Put shortly: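 TI is the ratio of PBMC CC50 (uninfected cells, 50% viability loss) to EC50 for 50% inhibition of HIV-1, both in μM; HIV-1 activity measured as reverse transcriptase in supernatants of infected PBMCs.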

Data set [12] is described as follows: Oral bioavailability in mouse. In kind it is ADME, organism-based. Particulars: in vivo.
The subject of data set [13] is Human immunodeficiency virus 1. The data set can be described thus: Antiviral activity against HIV1 infected in human PBMC assessed as inhibition of viral replication by measuring reverse transcriptase activity in cell supernatant preincubated with cells followed by viral infection measured after 7 days by radioactive incorporation polymerization assay. It is filed as functional, organism-based. Put shortly: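 HIV-infected PBMCs; antiviral activity read as reverse transcriptase in cell supernatants; EC50 is the concentration in μM that inhibits HIV-1 by 50%.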

The structures appear in SMILES notation. pEC50: −log10 of the molar value.

`Nc1ncnc2c1ncn2CCOCP(=O)(OCCSSCCO)OCCSSCCO`: the half-life at 1000 µM in data set [1] was less than 4.98 min; in [2], greater than 24 h; in [3] it was greater than 24 h; in data set [5], greater than 24 h. Further, the half-life in data set [4] is greater than 24 h.

Regarding `CCCCCCCCCCCCCCCCOCCCOC[C@H]1O[C@@H](n2ccc(=O)[nH]c2=O)[C@H](F)[C@@H]1O`, the Stability result is listed as “Stable” in data set [6], “Unstable” in data set [7] and “Unstable” in [8].

Regarding `Nc1ncnc2c1ncn2CCOCP(=O)(O)O` [ADEFOVIR], the figures for the bioavailability in data set [9] and in data set [10] were 8 to 11% and less than 1%, respectively.

As to `C[C@H](Cn1cnc2c(N)ncnc21)OCP(=O)(O)O` [TENOFOVIR ANHYDROUS], the CC50 in the data set on PBMC is greater than 100000 nM. The selectivity ratio in data set [11] is greater than 300. In [12], this molecule yielded a bioavailability of 2%. The pEC50 in data set [13] was 6.50.

The values above are taken from ChEMBL document CHEMBL4477226, “Reduction Sensitive Lipid Conjugates of Tenofovir: Synthesis, Stability, and Antiviral Activity” (J Med Chem, 2016).
